Test results published in ChEMBL document CHEMBL5096209, “Structure-Activity Studies of 3,9-Diazaspiro[5.5]undecane-Based γ-Aminobutyric Acid Type A Receptor Antagonists with Immunomodulatory Effect” (J Med Chem, 2021).
Activity calls are given as the source filed them. The rule behind the calls is not given here.

What was measured:
[1] = molecular target: T1, Gamma-aminobutyric acid receptor subunit alpha-1/beta-2/delta (Homo sapiens, UniProt O14764+P14867+P47870); test: Antagonist activity at recombinant human alpha1beta2delta GABAA receptor expressed in HEK293 Flp-In cells by FMP assay; format: cell-based, Flp-In-293
T1 sequence (P14867 whole entry): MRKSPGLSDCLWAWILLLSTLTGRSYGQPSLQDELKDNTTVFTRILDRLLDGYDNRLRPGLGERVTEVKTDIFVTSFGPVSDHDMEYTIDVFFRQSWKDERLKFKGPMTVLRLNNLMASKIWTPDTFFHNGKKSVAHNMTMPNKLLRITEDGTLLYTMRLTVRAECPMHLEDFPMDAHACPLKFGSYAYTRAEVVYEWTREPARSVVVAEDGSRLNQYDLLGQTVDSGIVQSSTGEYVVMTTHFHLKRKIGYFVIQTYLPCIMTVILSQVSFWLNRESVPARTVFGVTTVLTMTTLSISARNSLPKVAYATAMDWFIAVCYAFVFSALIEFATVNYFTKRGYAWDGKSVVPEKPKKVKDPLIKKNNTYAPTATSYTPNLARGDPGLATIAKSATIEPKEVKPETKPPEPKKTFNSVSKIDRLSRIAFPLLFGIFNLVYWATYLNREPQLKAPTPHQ
T1 sequence (P47870 whole entry): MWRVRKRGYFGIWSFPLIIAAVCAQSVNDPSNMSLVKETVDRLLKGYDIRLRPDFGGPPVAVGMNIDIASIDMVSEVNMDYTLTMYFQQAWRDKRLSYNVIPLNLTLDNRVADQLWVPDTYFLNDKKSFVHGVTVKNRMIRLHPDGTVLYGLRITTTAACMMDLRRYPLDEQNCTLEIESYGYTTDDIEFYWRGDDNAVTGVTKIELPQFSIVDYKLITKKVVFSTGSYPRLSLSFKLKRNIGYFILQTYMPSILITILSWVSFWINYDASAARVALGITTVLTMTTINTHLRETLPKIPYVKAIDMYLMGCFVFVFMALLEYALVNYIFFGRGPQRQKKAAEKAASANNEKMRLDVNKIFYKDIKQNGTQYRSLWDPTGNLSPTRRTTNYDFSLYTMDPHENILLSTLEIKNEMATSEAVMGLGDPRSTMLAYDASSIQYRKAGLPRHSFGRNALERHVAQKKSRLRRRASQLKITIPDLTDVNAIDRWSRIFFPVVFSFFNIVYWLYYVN
T1 sequence (O14764 whole entry): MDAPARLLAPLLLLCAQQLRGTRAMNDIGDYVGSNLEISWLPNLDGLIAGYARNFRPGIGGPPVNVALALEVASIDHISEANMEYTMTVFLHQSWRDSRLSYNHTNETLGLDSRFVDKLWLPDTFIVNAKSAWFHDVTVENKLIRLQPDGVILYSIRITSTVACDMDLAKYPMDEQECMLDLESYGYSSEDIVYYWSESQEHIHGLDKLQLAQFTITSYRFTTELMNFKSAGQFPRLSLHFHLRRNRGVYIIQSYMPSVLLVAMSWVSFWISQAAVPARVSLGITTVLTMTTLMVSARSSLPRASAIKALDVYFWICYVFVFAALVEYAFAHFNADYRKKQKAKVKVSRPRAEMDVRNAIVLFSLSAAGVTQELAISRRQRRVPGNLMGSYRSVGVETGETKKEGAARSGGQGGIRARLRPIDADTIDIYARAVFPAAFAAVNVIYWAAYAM
How it was run: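 HEK293 Flp-In cells stably expressing human δ subunit, transiently transfected with human α and β subunits (1:1) to form αβδ receptors. Read-out is the FLIPR membrane potential dye ΔRFU, baseline to peak/plateau, with GABA EC80 as agonist. Four-parameter fit of concentration–inhibition curves gives IC50, from at least three independent experiments.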

Homo sapiens = organism: Homo sapiens; test: Binding affinity to GABA receptor (unknown origin) assessed as equilibrium binding constant by schild plot analysis; settings: filed as antagonist
CD8-positive T cell = test: Induction of cell proliferation of mouse CD8-positive T cells at 50 uM measured after 48 hrs in presence of alprazolam by flow cytometry analysis relative to control; format: functional, cell-based
How it was run: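 Splenocytes from female BALB/c mice were CFSE-stained (5 μM) and stimulated with soluble anti-CD3 145.2C11 (33 ng/mL) plus alprazolam 100 μM, with test compound at 50 μM, for 48 h. CD4+/CD8+ proliferation was measured by CFSE dilution on flow cytometry, at least six independent experiments.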

[2] = Induction of cell proliferation of human CD8-positive T cells at 50 uM measured after 96 hrs in presence of alprazolam by flow cytometry analysis relative to control; format: functional
How it was run: (§1)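 Human PBMC from leukocyte cones were CFSE-stained (5 μM) and held at high density overnight. They were then stimulated with soluble anti-CD3 OKT3 (100 pg/mL) plus alprazolam 33 μM, with test compound at 50 μM, for 96 h. CD4+/CD8+ proliferation was measured by CFSE dilution on flow cytometry, at least six independent experiments.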

[3] = Apparent permeability of compound across apical to basolateral side in MDCK cells; format: ADME, cell-based, Canis lupus familiaris; settings: dog
How it was run: (§2)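 MDR1-transfected MDCK monolayers, 0.5 μM test compound added apically or basally. Bidirectional apparent permeability measured in triplicate. Efflux ratio is B→A permeability divided by A→B permeability.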

[4] = tested on: CD4-positive T cell (mouse); test: Induction of cell proliferation of mouse CD4+ve Th cells at 50 uM measured after 48 hrs in presence of alprazolam by flow cytometry analysis relative to control
[5] = Receptor occupancy at human GABA receptor
[6] = Efflux ratio of apparent permeability across basolateral to apical side over apical to basolateral side in MDCK; format: ADME, cell-based, Canis lupus familiaris; settings: dog; how it was run: as §2
[7] = Apparent permeability of compound across basolateral to apical side in MDCK cells; format: ADME, cell-based, Canis lupus familiaris; settings: dog; how it was run: as §2
CD4+ve Th = test: Induction of cell proliferation of human CD4+ve Th cells at 50 uM measured after 96 hrs in presence of alprazolam by flow cytometry analysis relative to control; format: functional; how it was run: as §1

| IC50 ([1]; read-out: pIC50 (converted)) [µM] | Kb (Homo sapiens) [µM] | Papp A→B [3] [×10⁻⁶ cm/s] | pIC50 [5] | efflux ratio [6] | Papp B→A [7] [×10⁻⁶ cm/s] | IC50 [1] [µM] | Structure (SMILES) | Activity (CD8-positive T cell) | Activity [2] [%] | Activity [4] | Activity (CD4+ve Th) [%] |
| --- | --- | --- | --- | --- | --- | --- | --- | --- | --- | --- | --- |
| 0.245 | 0.0069 | – | – | – | – | – | O=C(Nc1cccc(C(=O)N2CCC3(CCNCC3)CC2)c1)c1cccs1 | – | – | – | – |
| – | – | 1.3 | 7.152 | 11.5 | 15 | – | Cc1cccc(C(=O)N2CCC3(CCNCC3)CC2)c1 | Active | 20 | Active | 20 |
| 6.76 | – | – | – | – | – | 6.68 | CC(=O)Nc1cccc(C(=O)N2CCC3(CCNCC3)CC2)c1 | – | – | – | – |
